Experimental data reported in publication PMC3698760 (Journal of the American Heart Association: Cardiovascular …, 2013).
Entries after “also recorded” stand apart in the source; their conditions may differ.

Tests used:
[1] = Circular dichroism; format: physicochemical; conditions: CD spectra in water, 200 to 260 nm
How it was run: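 Spectra of peptides and human apoA-I (17.8 to 178 μmol/L) recorded at 25°C in a thermostatted quartz cell with 0.1 mm path length, scanning 200–260 nm. Results expressed as mean residue ellipticity (deg cm² dmol⁻¹).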

[2] = tested on: mouse peritoneal macrophages; assay: Cellular cholesterol efflux in mouse peritoneal macrophages; format: cell-based; conditions: 20 μg/mL, 4 hours, n=4 to 5
How it was run: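 Peritoneal macrophages taken from mice injected i.p. with 2 mL 2.9% thioglycollate 90 h earlier, and selected as cells adherent after 2 h. Cells were labelled with ³H-cholesterol and kept in serum-free medium with 0.2% BSA. Efflux to 20 μg/mL acceptor was measured over 4 h.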

[3] = tested on: human monocyte‐derived macrophages; assay: Cellular cholesterol efflux in human monocyte-derived macrophages; format: cell-based; conditions: 20 μg/mL, 4 hours, n=4 to 5
How it was run: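 Human peripheral blood monocyte-derived macrophages isolated by Lymphoprep gradient. Cells were radiolabelled with ³H-cholesterol and kept in serum-free medium containing 0.2% BSA. Efflux to 20 μg/mL acceptor (apoA-I or test peptide) or no acceptor was measured over 4 h.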

[4] = target: T1, ABCA1 (Homo sapiens, UniProt O95477); assay: Cholesterol efflux in COS-7 cells transiently transfected with human ABCA1 cDNA; format: cell-based; conditions: 20 μg/mL, 4 hours, n=6 to 7
How it was run: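 COS‑7 cells were kept in DMEM with 10% FBS and antibiotics and seeded at 80–90% confluence. They were transfected by lipofection with human ABCA1 cDNA in pcDNA3.1 (with ABCG1 in pEdsRed‑N1), or with mock vector. Cells were then ³H‑cholesterol labelled, and efflux was measured in serum‑free medium with 0.2% BSA.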

[5] = target: T1, ABCA1; assay: Cholesterol efflux in CHO-ldlA7 cells transfected with human ABCA1 cDNA; format: cell-based; conditions: 20 μg/mL, 4 hours, n=6
How it was run: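 CHO-ldlA7 cells seeded at 80–90% confluence were transiently transfected (Lipofectamine 2000) with human ABCA1 cDNA in pcDNA3.1 or with empty vector (mock). Cells were labelled with ³H-cholesterol in serum-free medium with 0.2% BSA. Efflux over 4 h was measured with or without 20 μg/mL human apoA-I or test peptide; n=6.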

[6] = tested on: monocyte‐derived macrophages from an ABCA1‐deficient Tangier disease patient; format: cell-based, human; conditions: 20 μg/mL, 4 hours, n=4
How it was run: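 Peripheral blood monocyte‑derived macrophages came from a healthy volunteer and a Tangier disease patient, with ethics approval and written consent. Cells were isolated by Lymphoprep density separation and labelled with ³H‑cholesterol. Efflux was run in serum‑free 0.2% BSA medium with or without 20 μg/mL human apoA‑I or test peptide for 4 h. n=4; mean±SD.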

[7] = target: T1, ABCA1; assay: Probucol-inhibitable, ABCA1-specific cholesterol efflux in A172 cells; format: cell-based; conditions: probucol 10 μmol/L
How it was run: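 A172 glioblastoma cells, labelled with ³H-cholesterol, were held in serum-free 0.2% BSA medium with 5 μmol/L T0901317 and 5 μmol/L 9-cis-retinoic acid. Cells were exposed for 4 h to 20 μg/mL acceptor, with or without 10 μmol/L probucol. ABCA1-dependent efflux was taken as the probucol-inhibitable fraction.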

[8] = tested on: human erythrocytes; assay: Hemolysis assay; format: cell-based; conditions: 1% human erythrocytes in PBS, 10 minutes at 37°C; up to 1.0 mg/mL; OD 540 nm
How it was run: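 Erythrocytes from EDTA blood of 4 human donors, washed 3 times in PBS to remove plasma and buffy coat. A 1% suspension in PBS was incubated with or without test peptide for 10 min at 37°C. Hemoglobin in the supernatant was read at 540 nm and expressed as percentage of Triton X-100 lysis; mean±SD.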

[9] = human whole plasma, 60 minutes at 37°C; FAMP5 0.2 to 2.0 mg/mL, ACD-FAMP5 2.0 mg/mL
How it was run: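 Human whole plasma was incubated with saline, test peptide (0.2 to 2.0 mg/mL) or acridone-labelled peptide (2.0 mg/mL) for 60 min at 37°C. Samples were run on agarose gel electrophoresis with cholesterol staining, transferred to PVDF and immunoblotted with goat anti-human apoA-I antibody. The fluorescent label was visualized on the gel under UV light.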

[10] = tested on: apoE−/− mice fed a high‐fat diet; assay: Aortic atherosclerotic lesion formation, 16-week treatment; format: in vivo; conditions: high-dose 50 mg/kg i.p. 3 times per week, 16 weeks; Oil Red O; mean±SD; P<0.01 vs scrambled
How it was run: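 Male apoE−/− mice, bought at six weeks, fed a high-fat diet (0.5% cholesterol, 10% fat) and dosed i.p. 3 times per week for 16 weeks: test peptide at 10 or 50 mg/kg per day, or scrambled peptide. Whole aortas were then stained with Oil Red O. Lesion area was scored by image analysis as percentage of aorta from ascending aorta to abdominal bifurcation.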

[11] = tested on: apoE‐deficient mice; assay: Plasma lipid profiles by enzymatic assay, 16-week treatment; format: in vivo; conditions: 16 weeks; for HDL Cholesterol / Total Cholesterol / Triglyceride: 3 times a week, high-fat-fed apoE-deficient mice, mean±SD
How it was run: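 Overnight-fasting plasma taken after 16 weeks from 19 of 23 high-fat-fed apoE−/− mice. Dosing was i.p. 3 times weekly with scrambled peptide or test peptide at 10 or 50 mg/kg per day. Total cholesterol, triglyceride and HDL cholesterol were measured by enzymatic assay; mean±SD.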

[12] = tested on: RAW264 macrophages; assay: Ex vivo cholesterol efflux mediated by plasma HDL of treated mice; format: in vivo; conditions: high-dose 50 mg/kg, 16 weeks; apoB-depleted plasma, 8Br-cAMP-treated RAW264 macrophages
How it was run: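 Plasma collected after 16 weeks of i.p. treatment of high-fat-fed apoE−/− mice. ApoB-depleted plasma served as acceptor for ³H-cholesterol-labelled RAW264 macrophages. Macrophages were pretreated with 0.3 mmol/L 8Br-cAMP and kept in serum-free medium with 0.2% BSA.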

[13] = tested on: C‐reactive protein (CRP); assay: Plasma high-sensitive CRP by ELISA; format: in vivo; conditions: low (10 mg/kg) and high (50 mg/kg) doses, 16 weeks, apoE−/− mice
How it was run: (§1)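 Overnight-fasted plasma collected from high-fat-fed apoE−/− mice after 16 weeks of i.p. dosing 3 times weekly (10 or 50 mg/kg per day, or scrambled peptide). High-sensitivity CRP and MCP-1 were quantified with commercial ELISA kits.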

[14] = tested on: monocyte chemoattractant protein‐1 (MCP‐1); assay: Plasma MCP-1 by ELISA; format: in vivo; conditions: high dose (50 mg/kg), 16 weeks, apoE−/− mice
How it was run: as §1

[15] = high-dose 50 mg/kg per day i.p., n=7
[16] = low-dose 10 mg/kg per day i.p., n=5

T1 sequence (O95477 whole entry): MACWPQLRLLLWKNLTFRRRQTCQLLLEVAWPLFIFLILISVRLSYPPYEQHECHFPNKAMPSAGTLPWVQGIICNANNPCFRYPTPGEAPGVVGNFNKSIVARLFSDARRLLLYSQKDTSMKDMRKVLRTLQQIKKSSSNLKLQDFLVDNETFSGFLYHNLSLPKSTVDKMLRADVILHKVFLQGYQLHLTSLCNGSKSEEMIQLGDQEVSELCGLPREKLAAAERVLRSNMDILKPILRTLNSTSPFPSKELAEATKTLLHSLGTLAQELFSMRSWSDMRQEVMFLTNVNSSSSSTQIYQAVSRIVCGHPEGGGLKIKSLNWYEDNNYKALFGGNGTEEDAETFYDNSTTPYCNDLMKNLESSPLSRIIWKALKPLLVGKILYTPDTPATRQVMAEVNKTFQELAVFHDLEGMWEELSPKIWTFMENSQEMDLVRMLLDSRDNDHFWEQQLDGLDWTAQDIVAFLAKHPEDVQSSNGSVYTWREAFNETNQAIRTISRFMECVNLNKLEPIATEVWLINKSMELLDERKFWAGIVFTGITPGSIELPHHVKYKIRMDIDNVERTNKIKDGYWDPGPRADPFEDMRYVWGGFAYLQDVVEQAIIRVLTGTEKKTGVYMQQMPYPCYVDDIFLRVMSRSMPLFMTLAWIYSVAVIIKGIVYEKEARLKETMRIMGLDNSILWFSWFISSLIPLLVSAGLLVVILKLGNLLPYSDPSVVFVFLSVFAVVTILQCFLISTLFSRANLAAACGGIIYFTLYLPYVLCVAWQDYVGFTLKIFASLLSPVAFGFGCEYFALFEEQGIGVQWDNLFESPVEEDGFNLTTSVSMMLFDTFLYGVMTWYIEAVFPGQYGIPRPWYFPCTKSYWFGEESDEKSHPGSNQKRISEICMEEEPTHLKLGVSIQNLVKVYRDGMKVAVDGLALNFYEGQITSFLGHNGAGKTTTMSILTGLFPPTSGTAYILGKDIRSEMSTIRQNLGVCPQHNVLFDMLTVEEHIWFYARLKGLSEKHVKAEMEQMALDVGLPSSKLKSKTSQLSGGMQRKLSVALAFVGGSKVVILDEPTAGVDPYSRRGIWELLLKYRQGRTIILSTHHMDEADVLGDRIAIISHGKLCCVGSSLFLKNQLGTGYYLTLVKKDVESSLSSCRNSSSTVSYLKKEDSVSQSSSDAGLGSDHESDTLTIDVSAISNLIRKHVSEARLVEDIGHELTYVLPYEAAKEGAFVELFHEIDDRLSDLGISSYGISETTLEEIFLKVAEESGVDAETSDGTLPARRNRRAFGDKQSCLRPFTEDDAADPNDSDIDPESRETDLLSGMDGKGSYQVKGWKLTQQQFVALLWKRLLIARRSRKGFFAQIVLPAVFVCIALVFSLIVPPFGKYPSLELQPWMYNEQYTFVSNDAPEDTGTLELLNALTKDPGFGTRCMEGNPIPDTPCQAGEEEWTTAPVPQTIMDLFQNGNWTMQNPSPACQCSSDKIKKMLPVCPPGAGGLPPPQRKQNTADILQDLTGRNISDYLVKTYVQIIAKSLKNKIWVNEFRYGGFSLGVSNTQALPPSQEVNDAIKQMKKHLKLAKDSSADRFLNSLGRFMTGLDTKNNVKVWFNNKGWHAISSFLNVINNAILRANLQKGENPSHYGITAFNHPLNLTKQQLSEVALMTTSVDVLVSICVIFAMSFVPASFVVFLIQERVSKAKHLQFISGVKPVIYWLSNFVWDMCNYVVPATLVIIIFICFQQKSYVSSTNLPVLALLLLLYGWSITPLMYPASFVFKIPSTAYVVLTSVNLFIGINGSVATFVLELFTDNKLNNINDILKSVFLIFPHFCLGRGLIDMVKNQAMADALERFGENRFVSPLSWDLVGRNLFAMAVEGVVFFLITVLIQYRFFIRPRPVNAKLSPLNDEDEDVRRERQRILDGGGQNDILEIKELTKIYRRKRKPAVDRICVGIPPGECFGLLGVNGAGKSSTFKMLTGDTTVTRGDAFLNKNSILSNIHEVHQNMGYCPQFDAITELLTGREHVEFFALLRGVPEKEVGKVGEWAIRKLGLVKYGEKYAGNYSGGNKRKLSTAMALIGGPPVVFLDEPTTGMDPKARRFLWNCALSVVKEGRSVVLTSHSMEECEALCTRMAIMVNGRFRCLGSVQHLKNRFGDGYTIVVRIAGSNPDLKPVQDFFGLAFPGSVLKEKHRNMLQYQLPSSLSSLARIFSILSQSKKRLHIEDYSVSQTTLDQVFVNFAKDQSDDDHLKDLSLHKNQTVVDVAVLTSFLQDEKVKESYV

α‐helical conformation (CD spectra) [1]: formed strong α‐helical conformations | cholesterol efflux after transient transfection with ABCA1 cDNA vs mock [4]: significantly upregulated | cholesterol efflux after transient transfection with ABCA1 cDNA vs mock [5]: significantly upregulated
Substance: H-ALEHLFTLYEKALKALEDLLKKLL-OH [FAMP5]
cholesterol efflux [2]: induced cholesterol efflux significantly more than human apoA‐I | cholesterol efflux [3]: induced cholesterol efflux significantly more than human apoA‐I | cholesterol efflux in Tangier disease macrophages vs healthy subject [6]: suppressed | percentage of probucol‐inhibitable, ABCA1‐specific cholesterol efflux [7]: significantly higher than that in L‐4F; also recorded: significantly lower than human apoA‐I | red cell hemolysis (percentage of the Triton X‐100 lysis) [8]: only limited effects | conversion of α HDL to pre‐β HDL on agarose gel electrophoresis [9]: shifted the α HDL band to the pre‐β HDL position; also recorded: completely converted α HDL to pre‐β HDL | relative surface area of aortic plaque lesions [10]: 16.2±5.0% | HDL Cholesterol [11, 15]: 12.6 ± 3.7 mg/dL | Total Cholesterol [11, 15]: 1439.5 ± 271.5 mg/dL | Triglyceride [11, 15]: 102.7 ± 18.3 mg/dL | effect on plasma total cholesterol, triglyceride, and HDL cholesterol levels ([11]; low and high doses, enzymatic assay): no significant effects | HDL Cholesterol [11, 16]: 16.6 ± 4.8 mg/dL | Total Cholesterol [11, 16]: 1532.8 ± 589.6 mg/dL | Triglyceride [11, 16]: 120.0 ± 41.6 mg/dL | ex vivo cholesterol efflux mediated by HDL of treated mice [12]: significant increase | plasma high‐sensitive CRP levels [13]: equally suppressed | plasma MCP‐1 levels [14]: significantly reduced
